Assays:
[1] = tested on: L1210; assay: Compound was evaluated for growth inhibition during 48 hours with L1210 murine leukemia cells; type: functional, cell-based, Mus musculus
Summary of the method: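 L1210 mouse leukemia cells grown in suspension in DMEM with 10% FCS, 2 mM glutamine, streptomycin and penicillin, at 37 °C in 5% CO2. Log-phase cells at 5 × 10^4 cells/mL were exposed to a range of concentrations for 48 h. Pt complexes came from DMSO stocks, pre-held 30 min at 40 °C, final DMSO 0.5%; ligand hydrochlorides were given in water. Cells were counted by haemocytometer, inhibition taken as % of untreated control, and IC50 interpolated from a log-linear plot. At least two independent duplicates were run.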

[2] = tested on: L1210; assay: Compound was evaluated for inhibition of DNA synthesis during 48 hours with L1210 murine leukemia cells; type: functional, cell-based, Mus musculus
Summary of the method: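 Log-phase L1210 cells, cultured and treated as in the growth assay (5 × 10^4 cells/mL, 48 h total exposure; Pt complexes from DMSO, final 0.5%). At 42 h, 0.5 μCi [6-3H]thymidine was added and incubation continued 6 h. Cells were harvested onto glass-fibre filters, washed twice with water, and counted by liquid scintillation. IC50 is for inhibition of thymidine incorporation.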

Compound | IC50 ([1]; Mus musculus, L1210, 48 h) [µM] | IC50 ([2]; Mus musculus, L1210, 48 h) [µM] | IC50 ([1]; l1210) [µM] | IC50 ([2]; l1210) [µM]
COc1cc2c(cc1OC)C(c1ccccc1N)NCC2 (stereo not drawn) | 141 | 90 | – | –
COc1ccc(N)c(C2NCCc3cc(OC)c(OC)cc32)c1 (stereo not drawn) | 97 | 100 | – | –
[1-(2-Amino-5-methoxyphenyl)-6,7-dimethoxy-1,2,3,4-tetrahydroisoquinoline]dichloroplatinum (II) | – | – | 0.95 | 1.4
[1-(2-Aminophenyl)-6,7-dimethoxyisoquinoline]dichloroplatinum (II) | – | – | 9.7 | 20

From ChEMBL document CHEMBL1132369, “Synthesis of 1-(2-aminophenyl)isoquinolines and the biological activity of their cis-dichloro platinum(II) complexes” (J Med Chem, 1999)
